Published values pooled from the literature.
Protocols differ between the studies behind these lines.
BRD4 BD1: Bromodomain-containing protein 4, BD1 (BRD4, Homo sapiens, UniProt O60885)
BRD4 BD2: Bromodomain-containing protein 4, BD2 (BRD4, Homo sapiens, UniProt O60885)

Structure (SMILES) | target | test | setting | quantity | value
Cc1cnc(Nc2ccc(OCCN3CCCC3)cc2)nc1Nc1cccc(S(=O)(=O)NC(C)(C)C)c1 | BRD4 BD1 | thermal stability, DSF | 10 µM | ΔTm | 3.8 °C
Cn1cc(C(=O)Nc2cccc(C(=O)O)c2)ccc1=O | BRD4 BD1 | thermal stability, DSF | 100 µM | ΔTm | 0.9 °C
NS(=O)(=O)c1ccc(Nc2nc(-c3ccc(F)cc3)c3ccccc3n2)cc1 | BRD4 BD2 | binding, competition with immobilised ligand | 1 µM | remaining binding | 4%
Cc1cc2c(NC(=O)c3cccc(C(=O)O)c3)cccc2nn1 | BRD4 BD1 | thermal stability, DSF | 100 µM | ΔTm | 1.4 °C
C[S+]([O-])c1ccc(-c2nc(-c3ccncc3)c(-c3ccc(F)cc3)[nH]2)cc1 (stereo not drawn) | BRD4 BD1 | thermal stability, DSF | 10 µM | ΔTm | 1.32 °C
CC(C)(C)c1cc(NC(=O)Nc2ccc(-c3cn4c(n3)sc3cc(OCCN5CCOCC5)ccc34)cc2)no1 | BRD4 BD1 | thermal stability, DSF | 100 µM | ΔTm | < 1 °C
CC(C)[C@@H]1NC(=O)[C@@H]2CCCN2C(=O)[C@H](Cc2ccccc2)NC(=O)CSC[C@@H](C(=O)N[C@@H](Cc2ccc(O)cc2)C(N)=O)NC(=O)[C@H](Cc2c[nH]c3ccccc23)NC(=O)[C@H](CCCCN)NC(=O)[C@H](Cc2ccccc2)N(C)C(=O)[C@H](Cc2ccccc2)NC1=O | BRD4 BD1 | thermal stability, DSF | 100 µM | ΔTm | -0.52 °C
COc1cc(C(=O)N2CCC(N3CCN(C)CC3)CC2)ccc1Nc1ncc2c(n1)N(C)c1ccccc1C(=O)N2C | BRD4 BD1 | thermal stability, DSF | 10 µM | ΔTm | 2.1 °C
CN(C)CCN1CCN(c2nc(NCc3cccc(Cl)c3)c3cc(-c4ccc(=O)n(C)c4)ccc3n2)CC1 | BRD4 BD2 | thermal stability, DSF | 250 µM | ΔTm | 11 °C
